Laboratory results taken from ChEMBL document CHEMBL5532699, “Design, docking optimization, and evaluation of biotin-PEG4-1,8-naphthalimide as a potent and safe antitumor agent with dual targeting of ferroptosis and DNA” (RSC Med Chem, 2024).

Assays:
U-251 [1] = assay: Antitumor activity against human U-251 cells xenografted in nude mouse assessed as tumor inhibition ratio at 25 mg/kg, ip administered once every two days for 21 days relative to control; format: functional; conditions: U-251, 504 h, time 21 day
In short: (§1)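 1×10^6 tumor cells injected s.c. into the right flank of nude mice. At mean tumor volume 60–80 mm³, animals randomized to vehicle or treatment groups (n = 6). Compound in 5% v/v DMSO/saline given i.p. every 2 days. Tumor size and weight recorded; volume = lw²/2 from length and width. Body weight tracked as the systemic toxicity index.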

[2] = Toxicity in nude mouse xenografted with human U-251 cells assessed as decrease in animal movement at 25 mg/kg, ip administered once every two days for 21 days; format: organism-based; conditions: in vivo, 504 h, time 21 day; in short: as §1
[3] = Toxicity in nude mouse xenografted with human U-251 cells assessed as decrease in body weight at 25 mg/kg, ip administered once every two days for 21 days; format: organism-based; conditions: in vivo, 504 h, time 21 day; in short: as §1
U-251 [4] = assay: Antiproliferative activity against human U-251 cells incubated for 48 hrs by MTT assay; format: functional, cell-based; conditions: U-251, 48 h
In short: (§2)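 Monolayer cells in DMEM with 10% FBS, penicillin and streptomycin, 37°C, 5% CO2. Exponentially growing cells were seeded in 96-well plates and exposed to compound for 48 h. MTT was then added for 4 h at 37°C. Medium was removed, formazan dissolved in DMSO, and OD read at 490 nm. Each plate had five replicate wells, and assays were repeated three times per line.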

[5] = Cytotoxicity against HK-2 cells incubated for 48 hrs by MTT assay; format: toxicity, cell-based; conditions: human; in short: as §2
MDA-MB-231 = assay: Antiproliferative activity against human MDA-MB-231 cells incubated for 48 hrs by MTT assay; format: functional, cell-based; conditions: MDA-MB-231, 48 h; in short: as §2
[6] = Cytotoxicity against HUVEC cells incubated for 48 hrs by MTT assay; format: toxicity, cell-based; conditions: human; in short: as §2
A549 = assay: Antiproliferative activity against human A549 cells incubated for 48 hrs by MTT assay; format: functional, cell-based; conditions: A549, 48 h; in short: as §2
HCT-116 = assay: Antiproliferative activity against human HCT-116 cells incubated for 48 hrs by MTT assay; format: functional, cell-based; conditions: HCT-116, 48 h; in short: as §2
[7] = Toxicity in nude mouse xenografted with human MGC-803 cells assessed as pathological changes in lung at 5 mg/kg, ip administered once every two days for 21 days by H and E staining based analysis; format: organism-based; conditions: in vivo, 504 h, time 21 day
In short: (§3)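 Major organs from MGC-803 xenograft nude mice (i.p. dosing in 5% DMSO/saline every 2 days, n = 6) were stained with haematoxylin-eosin and examined at 200×.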

[8] = Toxicity in nude mouse xenografted with human MGC-803 cells assessed as pathological changes in heart at 5 mg/kg, ip administered once every two days for 21 days by H and E staining based analysis; format: organism-based; conditions: in vivo, 504 h, time 21 day; in short: as §3
T-24 = assay: Antiproliferative activity against human T24 cells incubated for 48 hrs by MTT assay; format: functional, cell-based; conditions: T-24, 48 h; in short: as §2
[9] = Toxicity in nude mouse xenografted with human U-251 cells assessed as decrease in body weight at 10 mg/kg, ip administered once every two days for 21 days; format: organism-based; conditions: in vivo, 504 h, time 21 day
In short: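 Subcutaneous xenograft in nude mice (1×10^6 cells, right flank). At 60–80 mm³, mice were randomised (n = 6 per group) to solvent control or treatment. Compound in 5% v/v DMSO/saline was given i.p. once every 2 days. Body weight was recorded as the indicator of systemic toxicity.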

U-251 [10] = assay: Antitumor activity against human U-251 cells xenografted in nude mouse assessed as tumor inhibition ratio at 10 mg/kg, ip administered once every two days for 21 days relative to control; format: functional; conditions: U-251, 504 h, time 21 day
In short: (§4)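 1×10^6 tumour cells were injected subcutaneously into the right flank of nude mice. At a mean tumour volume of 60–80 mm³, mice were randomised into solvent control and treated groups (n = 6). Compound in 5% v/v DMSO/saline was given i.p. every 2 days. Tumour length and width were measured, V = lw²/2, and tumour weight was recorded.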

[11] = Toxicity in nude mouse xenografted with human MGC-803 cells assessed as pathological changes in spleen at 5 mg/kg, ip administered once every two days for 21 days by H and E staining based analysis; format: organism-based; conditions: in vivo, 504 h, time 21 day; in short: as §3
[12] = Toxicity in nude mouse xenografted with human MGC-803 cells assessed as pathological changes in liver at 5 mg/kg, ip administered once every two days for 21 days by H and E staining based analysis; format: organism-based; conditions: in vivo, 504 h, time 21 day; in short: as §3
[13] = Metabolic stability in male CD-1 mouse liver microsomes assessed as half life at 2 uM incubated for 60 min in the presence of NADPH by LC-MS/MS analysis; format: ADME, Microsome
In short: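 Male CD-1 mouse liver microsomes at 0.5 mg/mL final in 100 mM phosphate buffer, pH 7.4. Mixture was preincubated with 1 mM NADPH (PBS only for the negative control) for 10 min at 37°C. Reaction was started with test compound at 2 µM final. Aliquots were taken at 0.5, 15, 30, 45 and 60 min into cold methanol with internal standard, centrifuged, and the supernatant analysed by LC-MS/MS.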

MGC-803 [14] = assay: Antitumor activity against human MGC-803 cells xenografted in nude mouse assessed as tumor inhibition ratio at 5 mg/kg, ip administered once every two days for 21 days relative to control; format: functional; conditions: MGC-803, 504 h, time 21 day; in short: as §4
[15] = Toxicity in nude mouse xenografted with human U-251 cells assessed as decrease in animal movement at 10 mg/kg, ip administered once every two days for 21 days; format: organism-based; conditions: in vivo, 504 h, time 21 day
MGC-803 [16] = assay: Antiproliferative activity against human MGC-803 cells incubated for 48 hrs by MTT assay; format: functional, cell-based; conditions: MGC-803, 48 h
In short: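 Cells kept as monolayers in DMEM with 10% FBS, streptomycin and penicillin, 37°C, 5% CO₂. Exponentially growing cells seeded in 96-well plates, exposed 48 h, then MTT (10 mg/mL stock) for 4 h at 37°C. Medium removed, formazan dissolved in DMSO, OD read at 490 nm. Five wells per condition; each cell line run three times.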

U-251 [17] = assay: Antitumor activity against human U-251 cells xenografted in nude mouse assessed as tumor inhibition ratio at 5 mg/kg, ip administered once every two days for 21 days relative to control; format: functional; conditions: U-251, 504 h, time 21 day; in short: as §1

Row | SMILES | IC50 (U-251 [4]) | IC50 at 48 h [5] | IC50 (MDA-MB-231) | IC50 at 48 h [6] | IC50 (A549) | IC50 (HCT-116) | IC50 (T-24) | inhibition in vivo at 5 mg/kg (MGC-803 [14]) | further results
1 | Cn1nnc2c(C(N)=O)ncn2c1=O [TEMOZOLOMIDE] | > 50 µM | – | – | – | – | – | – | – | inhibition in vivo at 25 mg/kg (U-251 [1]): 74.2%; Activity [2]: Toxic; Activity [3]: Toxic
2 | CN(C)CCN1C(=O)c2cccc3cc([N+](=O)[O-])cc(c23)C1=O [MITONAFIDE] | 9.68 µM | 2.13 µM | 7.59 µM | 5.9 µM | 3.6 µM | 12.2 µM | – | – | –
3 | CN(C)CCN1C(=O)c2cccc3c(N4CCNCC4)ccc(c23)C1=O | 10.5 µM | 6.38 µM | 0.96 µM | 1.99 µM | 13.5 µM | 7.15 µM | 5.86 µM | 40.3% | Activity [7]: Non-Toxic; Activity [8]: Non-Toxic; Activity [9]: Toxic; inhibition in vivo at 10 mg/kg (U-251 [10]): 71.5%; Activity [11]: Non-Toxic; Activity [12]: Non-Toxic; half-life at 2 µM [13]: > 3.08 h; Activity [15]: Toxic; IC50 (MGC-803 [16]): 1.72 µM
4 | CN(C)CCN1C(=O)c2cccc3cc(N)cc(c23)C1=O [AMONAFIDE] | > 50 µM | 27.2 µM | 21.1 µM | 21.9 µM | 12.4 µM | 25.7 µM | 7.94 µM | 42.2% | inhibition in vivo at 5 mg/kg (U-251 [17]): 35.4%
